# ChEMBL document CHEMBL4673214, “Synthesis and antibacterial bioactivities of cationic deacetyl linezolid amphiphiles” (Eur J Med Chem, 2018)
# Columns and labels:
# [1] = tested on: Staphylococcus aureus; assay: Antibacterial activity against Staphylococcus aureus ATCC 29213 assessed as reduction in bacterial growth incubated for 16 to 20 hrs by CLSI-based broth microdilution method; type: functional; conditions: time 16-20 hrs
# How it was run: (§1)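 Broth microdilution following CLSI, in cation-adjusted Mueller-Hinton broth. Inoculum from a 4-6 h culture (~10^8 CFU/mL), diluted to ~10^6 CFU/mL. Water stocks were serially diluted in MHB (256 to 0.5 µg/mL) and mixed 1:1 with the inoculum. Plates ran 16-20 h at 37 °C. MIC was read visually. Each concentration was tested in duplicate, and the experiment was repeated at least twice.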
# [2] = tested on: Escherichia coli; assay: Antibacterial activity against Escherichia coli ATCC 25922 assessed as reduction in bacterial growth incubated 16 to 20 hrs by CLSI-based broth microdilution method; type: functional; conditions: time 16-20 hrs; how it was run: as §1
# [3] = tested on: Salmonella enterica; assay: Antibacterial activity against Salmonella enterica ATCC 8387 assessed as reduction in bacterial growth incubated for 16 to 20 hrs by CLSI-based broth microdilution method; type: functional; conditions: time 16-20 hrs; how it was run: as §1
# [4] = tested on: Enterococcus faecalis; assay: Antibacterial activity against Enterococcus faecalis ATCC 29212 assessed as reduction in bacterial growth incubated 16 to 20 hrs by CLSI-based broth microdilution method; type: functional; conditions: time 16-20 hrs; how it was run: as §1
# [5] = Solubility of the compound in water at room temperature; type: physicochemical; conditions: buffer
MIC [1] [µg/mL],MIC [2] [µg/mL],MIC [3] [µg/mL],MIC [4] [µg/mL],solubility [5],Compound
32,128,128,64,Soluble,CCCCCCCCN(C[C@H]1CN(c2ccc(N3CCOCC3)c(F)c2)C(=O)O1)C(=O)[C@@H](N)CCCCN.Cl.Cl
8,16,32,8,Soluble,CCCCCCCCCCN(C[C@H]1CN(c2ccc(N3CCOCC3)c(F)c2)C(=O)O1)C(=O)[C@@H](N)CCCN=C(N)N.Cl.Cl.Cl
4,32,32,8,Soluble,CCCCCCCCCCN(C[C@H]1CN(c2ccc(N3CCOCC3)c(F)c2)C(=O)O1)C(=O)[C@@H](N)CCCCN.Cl.Cl
4,> 128,> 128,16,Soluble,CCCCCCCCCCCCCCCCCC[N+](C)(C)CC(=O)NC[C@H]1CN(c2ccc(N3CCOCC3)c(F)c2)C(=O)O1.[Cl-]
